Test results from ChEMBL document CHEMBL1154716, “Synthesis of some new S-triazine based chalcones and their derivatives as potent antimicrobial agents” (2010).
≈ marks a conversion by molar mass, not a printed value. Calls of active or inactive are those of the source. The calls are words filed in the database; no cut-off is given here.

Columns and labels:
Listeria monocytogenes [1] = assay: Antimicrobial activity against Listeria monocytogenes at 1 umol/spot after 18 hrs by TLC-bioautographic method; type: functional
Outline: (§1)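 TLC bioautography. Samples are spotted on silica gel TLC plates, then sprayed with bacteria (1.0 × 10^5 cfu/ml) in tryptic soy broth. Plates are incubated 18 h at 37 C and sprayed with 3% aqueous p-iodonitrotetrazolium violet. After a further 3 h, growth is stopped with 70% EtOH. White zones on a pink background are scored as inhibition-zone diameter with standard errors.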

Listeria monocytogenes [2] = assay: Antimicrobial activity against Listeria monocytogenes at 1 umol/disk after 24 hrs by disk diffusion assay; type: functional
Outline: (§2)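 Disc diffusion on 4 mm filter discs. Bacteria are grown overnight in LB at 28 C, then adjusted in saline to 1.0 × 10^5 cfu/ml. The suspension is mixed into top agar over peptone agar plates. Plates are incubated 24 h at 28 C, and growth-inhibition zone diameter is measured. Streptomycin and ampicillin controls are applied from a 1 mg/ml stock. Tests are done in duplicate.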

Bacillus cereus [3] = assay: Antimicrobial activity against Bacillus cereus after 24 hrs by microdilution technique; type: functional
Outline: (§3)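 Broth microdilution in LB medium. Inoculum is 1.0 × 10^4 cfu per well, from a saline-adjusted suspension of 1.0 × 10^5 cfu/ml. Compounds are dissolved in DMSO. Incubated 24 h at 28 C. MIC is the lowest concentration with no visible growth under a binocular microscope. MBC is read by subculture into fresh broth for 72 h, with no growth taken as 99.5% kill. OD is read at 655 nm.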

Salmonella typhimurium [4] = assay: Antimicrobial activity against Salmonella Typhimurium after 24 hrs by microdilution technique; type: functional, Salmonella enterica subsp. enterica serovar Typhimurium; settings: Salmonella enterica; outline: as §3
Escherichia coli [5] = assay: Antimicrobial activity against Escherichia coli at 1 umol/spot after 18 hrs by TLC-bioautographic method; type: functional; outline: as §1
Enterobacter cloacae [6] = assay: Antimicrobial activity against Enterobacter cloacae at 10 ug/disk after 24 hrs by disk diffusion assay; type: functional; outline: as §2
Pseudomonas aeruginosa [7] = assay: Antimicrobial activity against Pseudomonas aeruginosa at 1 umol/disk after 24 hrs by disk diffusion assay; type: functional; outline: as §2
Listeria monocytogenes [8] = assay: Antimicrobial activity against Listeria monocytogenes at 10 ug/disk after 24 hrs by disk diffusion assay; type: functional; outline: as §2
Salmonella typhimurium [9] = assay: Antimicrobial activity against Salmonella Typhimurium at 1 umol/disk after 24 hrs by disk diffusion assay; type: functional, organism-based; settings: Salmonella enterica subsp. enterica serovar Typhimurium; outline: as §2
Bacillus cereus [10] = assay: Antimicrobial activity against Bacillus cereus at 10 ug/disk after 24 hrs by disk diffusion assay; type: functional; outline: as §2
Salmonella typhimurium [11] = assay: Antimicrobial activity against Salmonella Typhimurium at 1 umol/spot after 18 hrs by TLC-bioautographic method; type: functional, Salmonella enterica subsp. enterica serovar Typhimurium; outline: as §1
Enterobacter cloacae [12] = assay: Antimicrobial activity against Enterobacter cloacae at 1 umol/spot after 18 hrs by TLC-bioautographic method; type: functional; outline: as §1
Staphylococcus aureus [13] = assay: Antimicrobial activity against Staphylococcus aureus at 1 umol/disk after 24 hrs by disk diffusion assay; type: functional; outline: as §2
Micrococcus flavus [14] = assay: Antimicrobial activity against Micrococcus flavus at 10 ug/disk after 24 hrs by disk diffusion assay; type: functional; outline: as §2
Escherichia coli [15] = assay: Antimicrobial activity against Escherichia coli at 1 umol/disk after 24 hrs by disk diffusion assay; type: functional; outline: as §2
Micrococcus flavus [16] = assay: Antimicrobial activity against Micrococcus flavus at 1 umol/disk after 24 hrs by disk diffusion assay; type: functional; outline: as §2
Staphylococcus aureus [17] = assay: Antimicrobial activity against Staphylococcus aureus after 24 hrs by microdilution technique; type: functional; outline: as §3
Enterobacter cloacae [18] = assay: Antimicrobial activity against Enterobacter cloacae at 1 umol/disk after 24 hrs by disk diffusion assay; type: functional; outline: as §2
Pseudomonas aeruginosa [19] = assay: Antimicrobial activity against Pseudomonas aeruginosa at 1 umol/spot after 18 hrs by TLC-bioautographic method; type: functional; outline: as §1
Staphylococcus aureus [20] = assay: Antimicrobial activity against Staphylococcus aureus at 10 ug/disk after 24 hrs by disk diffusion assay; type: functional; outline: as §2
Micrococcus flavus [21] = assay: Antimicrobial activity against Micrococcus flavus at 1 umol/spot after 18 hrs by TLC-bioautographic method; type: functional; outline: as §1
Escherichia coli [22] = assay: Antimicrobial activity against Escherichia coli after 24 hrs by microdilution technique; type: functional; outline: as §3
Listeria monocytogenes [23] = assay: Antimicrobial activity against Listeria monocytogenes after 24 hrs by microdilution technique; type: functional; outline: as §3
Micrococcus flavus [24] = assay: Antimicrobial activity against Micrococcus flavus after 24 hrs by microdilution technique; type: functional; outline: as §3
Bacillus cereus [25] = assay: Antimicrobial activity against Bacillus cereus at 1 umol/spot after 18 hrs by TLC-bioautographic method; type: functional; outline: as §1
Pseudomonas aeruginosa [26] = assay: Antimicrobial activity against Pseudomonas aeruginosa after 24 hrs by microdilution technique; type: functional; outline: as §3
Escherichia coli [27] = assay: Antimicrobial activity against Escherichia coli at 10 ug/disk after 24 hrs by disk diffusion assay; type: functional; outline: as §2
Salmonella typhimurium [28] = assay: Antimicrobial activity against Salmonella Typhimurium at 10 ug/disk after 24 hrs by disk diffusion assay; type: functional, organism-based; settings: Salmonella enterica subsp. enterica serovar Typhimurium; outline: as §2
Staphylococcus aureus [29] = assay: Antimicrobial activity against Staphylococcus aureus at 1 umol/spot after 18 hrs by TLC-bioautographic method; type: functional; outline: as §1
Enterobacter cloacae [30] = assay: Antimicrobial activity against Enterobacter cloacae after 24 hrs by microdilution technique; type: functional; outline: as §3
Bacillus cereus [31] = assay: Antimicrobial activity against Bacillus cereus at 1 umol/disk after 24 hrs by disk diffusion assay; type: functional; outline: as §2
Pseudomonas aeruginosa [32] = assay: Antimicrobial activity against Pseudomonas aeruginosa at 10 ug/disk after 24 hrs by disk diffusion assay; type: functional; outline: as §2

Row | SMILES | inhibition zone (IZ) (Listeria monocytogenes [1]) [millimeter] | inhibition zone (IZ) (Listeria monocytogenes [2]) | MBC (Bacillus cereus [3]) [µM] | MIC (Bacillus cereus [3]) [µM] | MBC (Salmonella typhimurium [4]) [µM] | MIC (Salmonella typhimurium [4]) [µM] | inhibition zone (IZ) (Escherichia coli [5]) | inhibition zone (IZ) (Enterobacter cloacae [6]) | inhibition zone (IZ) (Pseudomonas aeruginosa [7]) | inhibition zone (IZ) (Listeria monocytogenes [8]) | inhibition zone (IZ) (Salmonella typhimurium [9]) | inhibition zone (IZ) (Bacillus cereus [10]) | inhibition zone (IZ) (Salmonella typhimurium [11]) [millimeter] | inhibition zone (IZ) (Enterobacter cloacae [12]) [millimeter] | inhibition zone (IZ) (Staphylococcus aureus [13]) | inhibition zone (IZ) (Micrococcus flavus [14]) | inhibition zone (IZ) (Escherichia coli [15]) | inhibition zone (IZ) (Micrococcus flavus [16]) | MBC (Staphylococcus aureus [17]) [µM] | MIC (Staphylococcus aureus [17]) [µM] | further results
1 | O=C(/C=C/c1ccc([N+](=O)[O-])cc1)c1ccc(Nc2nc(Nc3ccccc3)nc(Nc3ccccc3)n2)cc1 | 0.07 | inactive | 378 (≈ 200 µg/mL) | 189 (≈ 100 µg/mL) | 756 (≈ 400 µg/mL) | 378 (≈ 200 µg/mL) | inactive | inactive | inactive | inactive | inactive | inactive | 0.08 | 0.09 | inactive | inactive | 0.03 millimeter | inactive | 756 (≈ 400 µg/mL) | 378 (≈ 200 µg/mL) | inhibition zone (IZ) (Enterobacter cloacae [18]): inactive; inhibition zone (IZ) (Pseudomonas aeruginosa [19]): inactive; inhibition zone (IZ) (Staphylococcus aureus [20]): inactive; inhibition zone (IZ) (Micrococcus flavus [21]): 0.05 millimeter; MBC (Escherichia coli [22]): 378 µM (≈ 200 µg/mL); MIC (Escherichia coli [22]): 189 µM (≈ 100 µg/mL); MBC (Listeria monocytogenes [23]): 756 µM (≈ 400 µg/mL); MIC (Listeria monocytogenes [23]): 378 µM (≈ 200 µg/mL); MBC (Micrococcus flavus [24]): 378 µM (≈ 200 µg/mL); MIC (Micrococcus flavus [24]): 189 µM (≈ 100 µg/mL); inhibition zone (IZ) (Bacillus cereus [25]): inactive; MBC (Pseudomonas aeruginosa [26]): 756 µM (≈ 400 µg/mL); MIC (Pseudomonas aeruginosa [26]): 378 µM (≈ 200 µg/mL); zone of inhibition at 10 µg/disc (Escherichia coli [27]; read-out: IZ): 6 mm; inhibition zone (IZ) (Salmonella typhimurium [28]): inactive; inhibition zone (IZ) (Staphylococcus aureus [29]): inactive; MBC (Enterobacter cloacae [30]): 378 µM (≈ 200 µg/mL); MIC (Enterobacter cloacae [30]): 189 µM (≈ 100 µg/mL); inhibition zone (IZ) (Bacillus cereus [31]): inactive; inhibition zone (IZ) (Pseudomonas aeruginosa [32]): inactive
2 | CC(=O)N1N=C(c2ccc(Nc3nc(Nc4ccccc4)nc(Nc4ccccc4)n3)cc2)CC1c1ccc(Cl)cc1 (stereo not given) | 0.09 | inactive | 696 (≈ 400 µg/mL) | 696 (≈ 400 µg/mL) | 696 (≈ 400 µg/mL) | 348 (≈ 200 µg/mL) | inactive | inactive | inactive | inactive | inactive | inactive | 0.07 | 0.09 | inactive | inactive | inactive | inactive | 696 (≈ 400 µg/mL) | 696 (≈ 400 µg/mL) | inhibition zone (IZ) (Enterobacter cloacae [18]): inactive; inhibition zone (IZ) (Pseudomonas aeruginosa [19]): inactive; inhibition zone (IZ) (Staphylococcus aureus [20]): inactive; inhibition zone (IZ) (Micrococcus flavus [21]): inactive; MBC (Escherichia coli [22]): 696 µM (≈ 400 µg/mL); MIC (Escherichia coli [22]): 348 µM (≈ 200 µg/mL); MBC (Listeria monocytogenes [23]): 696 µM (≈ 400 µg/mL); MIC (Listeria monocytogenes [23]): 696 µM (≈ 400 µg/mL); MBC (Micrococcus flavus [24]): 696 µM (≈ 400 µg/mL); MIC (Micrococcus flavus [24]): 696 µM (≈ 400 µg/mL); inhibition zone (IZ) (Bacillus cereus [25]): 0.08 millimeter; MBC (Pseudomonas aeruginosa [26]): 696 µM (≈ 400 µg/mL); MIC (Pseudomonas aeruginosa [26]): 696 µM (≈ 400 µg/mL); inhibition zone (IZ) (Escherichia coli [27]): inactive; inhibition zone (IZ) (Salmonella typhimurium [28]): inactive; inhibition zone (IZ) (Staphylococcus aureus [29]): 0.08 millimeter; MBC (Enterobacter cloacae [30]): 696 µM (≈ 400 µg/mL); MIC (Enterobacter cloacae [30]): 696 µM (≈ 400 µg/mL); inhibition zone (IZ) (Bacillus cereus [31]): inactive; inhibition zone (IZ) (Pseudomonas aeruginosa [32]): inactive
